Experimental data collected from several papers.
Compare with care: the assays were run in different laboratories.
Target: Angiopoietin-1 receptor (TEK, Homo sapiens, UniProt Q02763)

| Structure (SMILES) | test | conditions | remaining binding |
| --- | --- | --- | --- |
| N[C@H]1CCN(c2nccc(-c3cnn4ncccc34)n2)C1 | binding | 1 µM | 84% |
| CS(=O)(=O)N1CCCC(NC(=O)[C@H](CCC2CCCCC2)NC(=O)c2ccc(CNc3ncnc4c3nnn4-c3ccccc3)cc2)C1 (stereo partly shown) | cell-free assay, competition with immobilised ligand | 0.1 µM | 73% |
| CN(C)c1nccc(-c2cnn3ncccc23)n1 | binding | 1 µM | 100% |
| O=C(c1ccc(Nc2ncc(Cl)c(-c3ccc(Cl)s3)n2)cc1)N1CCC(N2CCCC2)CC1 | binding, competition with immobilised ligand | 1 µM | 23% |
| COc1cc(-c2cn(C3CCc4ccccc4N(CC(F)(F)F)C3=O)nn2)ccc1-n1ccc(C)n1 (stereo not shown) | cell-free assay, competition with immobilised ligand | 1 µM | 81% |
| C[C@@H]1CN(c2ccc3ncc(-c4ccc5[nH]nc(C6CC6)c5c4)n3n2)C[C@H](C)O1 | binding, competition with immobilised ligand | 50 nM | 99% |
| FC(F)(F)Oc1cccc(-c2cnc3ccc(-c4ccncc4)nn23)c1 | cell-free assay, competition with immobilised ligand | 5 µM | 76% |
| CNC(=O)c1ccc(Nc2ncc(C(F)(F)F)c(NCc3nccnc3N(C)S(C)(=O)=O)n2)cc1 | cell-free assay, competition with immobilised ligand | 0.1 µM | 69% |
| COc1cnc(Nc2cccc(S(N)(=O)=O)c2)nc1N1CCN(c2ccccc2)CC1 | binding, competition with immobilised ligand | 1 µM | 100% |
| C[C@@H](c1ccc(-n2cnc3c(N)ncnc32)cc1)N1CCc2nn(C)c(Cc3ccccc3)c2C1=O | binding, competition with immobilised ligand | 0.1 µM | 81% |
| C[C@@H]1CN(c2cc(-c3nn(C)c4ccc(OC5(C)CC5)cc34)ncn2)C[C@H](C)O1 | cell-free assay, competition with immobilised ligand | 1 µM | 94% |
| c1cnn2ncc(-c3ccnc(N4CCC45COC5)n3)c2c1 | binding | 1 µM | 83% |
| C=CC(=O)N1CCC(C(=O)NCC(=O)N2CCN(c3nc(-c4cnc(N)nc4C(F)F)nc(N4CCOCC4)n3)CC2)CC1 | binding, competition with immobilised ligand | 1 µM | 97% |
| O=C(c1ccc(Nc2nccc(-c3cc4ccccc4s3)n2)cc1)N1CCC(N2CCCC2)CC1 | binding, competition with immobilised ligand | 1 µM | 31% |
| CC(=O)C1=C(C)N(c2cccc(C(F)(F)F)c2)C(=O)N[C@@H]1c1ccc(C#N)nc1 | cell-free assay, competition with immobilised ligand | 1 µM | 100% |
| O=C(NCC1CCOCC1)c1n[nH]cc1NC(=O)c1c(F)cccc1F | binding, competition with immobilised ligand | 1 µM | 100% |
| CNC(=O)[C@@H]1CC[C@@H](n2c(-c3ccc4cnccc4c3)nc3ccc(C(=O)NCc4cccc(C(N)=O)c4)cc32)C1 | binding, competition with immobilised ligand | 1 µM | 100% |
| C[C@@H]1CCN(c2nccc(-c3cnn4ncccc34)n2)C1 | binding | 1 µM | 77% |
| O=C(NCCCN1CCOCC1)c1ccc(Nc2nccc(-c3cc4ccccc4s3)n2)cc1 | binding, competition with immobilised ligand | 1 µM | 58% |
| COc1ccnn2ncc(-c3ccnc(N(C)C)n3)c12 | binding | 1 µM | 100% |
| CN(C)C(=O)Cn1cc(-c2nc(C3(c4ccc(-c5cnc(N)nc5)cc4)CC3)no2)cn1 | cell-free assay, competition with immobilised ligand | 1 µM | 88% |
| Cc1cnn2ncc(-c3ccnc(N(C)C)n3)c2c1 | binding | 1 µM | 100% |
| Cc1nc(N2CC[C@@H](O)C2)ncc1-c1cc(C(F)(F)F)cc2[nH]ncc12 | cell-free assay, competition with immobilised ligand | 1 µM | 100% |
| CN(C)c1ncc(F)c(-c2cnn3ncccc23)n1 | binding | 1 µM | 100% |
| c1cncc(-c2cccc(Nc3nccc(NC4CCCCC4)n3)c2)c1 | binding, competition with immobilised ligand | 10 µM | 38% |
